From ChEMBL document CHEMBL1126107, “Structure-activity relationships of imidazo[4,5-f]quinoline partial structures and analogs. Discovery of pyrazolo[3,4-f]quinoline derivatives as potent immunostimulants” (1992)
In brackets after ≈: the same amount, converted by molar mass.

What was measured:
Escherichia coli [1] = assay: Minimum subcutaneous effective dose required to protect mice from systemic Escherichia coli; assay type: functional; conditions: sc, read-out: MED
How it was run: (§1)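 Female NSA (CF-1) mice, 11–16 g, dosed sc with compound in pyrogen-free saline or water 24 h before ip injection of 0.5 mL E. coli N63 (~4×10^7 CFU/mL, from log-phase L broth culture). Subtherapeutic gentamicin given sc at 0.5, 4 and 24 h postinfection. Ten mice per group. Survival versus infected untreated controls. Minimum effective dose is the sc dose giving significant protection (p < 0.05). The 100%-protection dose is also reported.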

Escherichia coli [2] = assay: Effective dose at which 100% protection occurs in mice infected with Escherichia coli; assay type: functional; how it was run: as §1
Mus musculus [3] = assay: Minimum subcutaneous effective dose required to protect mice from systemic Escherichia coli; ND=No dose response; assay type: functional, organism-based; how it was run: as §1
Escherichia coli [4] = assay: In vitro antibacterial activity on sensitivity of Escherichia coli N63 to gentamicin at a concentration of 100 ug/mL; assay type: functional
How it was run: (§2)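 Checkerboard broth microdilution of E. coli N63, inoculated from overnight BHI agar growth, in Mueller-Hinton broth with serial 2-fold dilutions of aminoquinoline and gentamicin. Overnight at 37 °C. Growth read as turbidity at 600 nm, corrected with uninoculated drug-containing wells for insoluble compound. Gentamicin MIC determined at each fixed aminoquinoline concentration.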

Escherichia coli [5] = assay: In vitro antibacterial activity on sensitivity of Escherichia coli N63 to gentamicin at a concentration of 25 ug/mL; assay type: functional; how it was run: as §2
Escherichia coli [6] = assay: In vitro antibacterial activity on sensitivity of Escherichia coli N63 to gentamicin at a concentration of 12.5 ug/mL; assay type: functional; how it was run: as §2
Mus musculus [7] = assay: Effect of interval between drug treatment and challenge on activity in the mouse protection assay 3 days prior to infection at 1.7 mg/Kg; assay type: functional
How it was run: (§3)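 Female NSA (CF-1) mice, 11–16 g, given compound sc in pyrogen-free saline or water (suspensions homogenized) at 6, 3, 1 or 0 days before ip challenge with 0.5 mL E. coli N63 (~4×10^7 CFU/mL). Gentamicin sc at 0.5, 4 and 24 h postinfection. Ten mice per group. Percent protection = (dead in control − dead in treated) ÷ dead in control × 100.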

Escherichia coli [8] = assay: In vitro antibacterial activity on sensitivity of Escherichia coli N63 to gentamicin at a concentration of 50 ug/mL; assay type: functional; how it was run: as §2
Escherichia coli [9] = assay: In vitro antibacterial activity on sensitivity of Escherichia coli N63 to gentamicin at a concentration of 1.56 ug/mL; assay type: functional; how it was run: as §2
Mus musculus [10] = assay: Effect of interval between drug treatment and challenge on activity in the mouse protection assay 1 days prior to infection at 1.7 mg/Kg; assay type: functional; how it was run: as §3
Escherichia coli [11] = assay: In vitro antibacterial activity on sensitivity of Escherichia coli N63 to gentamicin at a concentration of 3.13 ug/mL; assay type: functional; how it was run: as §2
Escherichia coli [12] = assay: In vitro antibacterial activity on sensitivity of Escherichia coli N63 to gentamicin at a concentration of 0 ug/mL; assay type: functional; how it was run: as §2
Escherichia coli [13] = assay: In vitro antibacterial activity on sensitivity of Escherichia coli N63 to gentamicin at a concentration of 6.25 ug/mL
Mus musculus [14] = assay: Effect of interval between drug treatment and challenge on activity in the mouse protection assay 0 days prior to infection at 1.7 mg/Kg; assay type: functional; how it was run: as §3
Escherichia coli [15] = assay: Compound was evaluated for efficacy in murine systemic Escherichia coli infection with subtherapeutic gentamycin treatment; assay type: functional; conditions: read-out: PD50
How it was run: (§4)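 Female NSA (CF-1) mice (11–16 g) were given test compound in pyrogen-free saline or water, or as a homogenized saline suspension, 24 h before ip challenge with 0.5 mL E. coli N63 (serotype O18) at about 4×10^7 CFU/mL. Gentamicin 0.5 mg/kg was given sc at 0.5, 4 and 24 h postinfection. Endpoint was survival, with 10 mice per group. PD50 was derived by probit analysis of pooled experiments.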

Escherichia coli [16] = assay: Compound was evaluated for efficacy in murine systemic Escherichia coli infection without subtherapeutic gentamycin treatment; assay type: functional; conditions: read-out: PD50
How it was run: as §4, with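 “No gentamicin” for “Gentamicin 0.5 mg/kg”, “given.” for “given sc at 0.5, 4 and 24 h postinfection.”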

Mus musculus [17] = assay: Effect of interval between drug treatment and challenge on activity in the mouse protection assay 6 days prior to infection at 1.7 mg/Kg; assay type: functional; how it was run: as §3

Row | SMILES | minimal effective dose (Escherichia coli [1]) | ED100 (Escherichia coli [2]) | further results
1 | COc1cccc(Nc2cc(C)nc3ccccc23)c1 | > 50 mg/kg | – | –
2 | Cc1cc(Nc2ccc(C#N)cc2)c2c(ccc3[nH]cnc32)n1 | 2 mg/kg | 2 mg/kg | –
3 | CCCCOc1ccc(Nc2cc(C)nc3ccccc23)cc1 | > 50 mg/kg | – | –
4 | CCCCOc1ccc(Nc2cc(C)nc3ccc4[nH]cnc4c23)cc1 | 5 mg/kg | 15 mg/kg | –
5 | Cc1cc(Nc2ccc(OCc3ccccc3)cc2)c2c(ccc3c[nH]nc32)n1 | 2 mg/kg | 6 mg/kg | –
6 | Cc1cc(NC2CCCCC2)c2c(ccc3[nH]cnc32)n1 | 6 mg/kg | 6 mg/kg | –
7 | COc1cccc(Nc2cc(C)nc(C)c2C(C)=O)c1 | > 100 mg/kg | – | –
8 | O=C(NC1CCCCC1)c1cccc2[nH]cnc12 | > 50 mg/kg | – | –
9 | CCCCc1ccc(Nc2cc(C)nc3ccc4[nH]cnc4c23)cc1 | 5 mg/kg | 15 mg/kg | –
10 | Cc1cc(Nc2ccc(OCc3ccccc3)cc2)c2ccccc2n1 | > 50 mg/kg | – | –
11 | Cc1cc(Nc2ccc(OCc3ccccc3)cc2)c2c(ccc3[nH]ncc32)n1 | – | – | MED (Mus musculus [3]): No dose response
12 | COc1cccc(Nc2cc(C)nc3ccc4[nH]cnc4c23)c1 | 6 mg/kg | 50 mg/kg | –
13 | Cc1cc(Nc2ccc(OCC3CCCCC3)cc2)c2c(ccc3[nH]cnc32)n1 | 1 mg/kg | 5 mg/kg | MIC (Escherichia coli [4]): 0.063 µg/mL (≈ 0.163 µM); MIC (Escherichia coli [5]): 0.125 µg/mL (≈ 0.323 µM); MIC (Escherichia coli [6]): 0.125 µg/mL (≈ 0.323 µM); Protection (Mus musculus [7]): 40%; MIC (Escherichia coli [8]): 0.063 µg/mL (≈ 0.163 µM); MIC (Escherichia coli [9]): 0.25 µg/mL (≈ 0.647 µM); Protection (Mus musculus [10]): 60%; MIC (Escherichia coli [11]): 0.25 µg/mL (≈ 0.647 µM); MIC (Escherichia coli [12]): 0.5 µg/mL (≈ 1.29 µM); MIC (Escherichia coli [13]): 0.25 µg/mL (≈ 0.647 µM); Protection (Mus musculus [14]): 0%; ED50 (Escherichia coli [15]): 0.5 mg/kg; ED50 (Escherichia coli [16]): 1.5 mg/kg; Protection (Mus musculus [17]): 0%
14 | COc1cccc(Sc2cc(C)nc3ccc4[nH]cnc4c23)c1 | > 50 mg/kg | – | –
15 | COc1cccc(Nc2cc(C)nc(C)c2/C(C)=N/O)c1 | > 100 mg/kg | – | –
16 | COc1cccc(Nc2cc(C)nc3ccc4c[nH]nc4c23)c1 | 6 mg/kg | 17 mg/kg | MIC (Escherichia coli [5]): 0.25 µg/mL (≈ 0.821 µM); MIC (Escherichia coli [6]): 0.25 µg/mL (≈ 0.821 µM); Protection (Mus musculus [7]): 100%; MIC (Escherichia coli [8]): 0.25 µg/mL (≈ 0.821 µM); MIC (Escherichia coli [9]): 0.25 µg/mL (≈ 0.821 µM); Protection (Mus musculus [10]; in the assay text read “25 mg/Kg” for “1.7 mg/Kg”): 100%; MIC (Escherichia coli [11]): 0.25 µg/mL (≈ 0.821 µM); MIC (Escherichia coli [12]): 0.25 µg/mL (≈ 0.821 µM); MIC (Escherichia coli [13]): 0.25 µg/mL (≈ 0.821 µM); Protection (Mus musculus [14]): 0%; ED50 (Escherichia coli [15]): 4.2 mg/kg; ED50 (Escherichia coli [16]): 9.8 mg/kg; Protection (Mus musculus [17]): 88%
17 | O=C(Nc1ccc(OCC2CCCCC2)cc1)c1cccc2[nH]cnc12 | > 50 mg/kg | – | –
18 | COc1cccc(N(C)c2cc(C)nc3ccc4[nH]cnc4c23)c1 | > 50 mg/kg | – | –
19 | CCCCc1ccc(Nc2cc(C)nc3ccccc23)cc1 | > 50 mg/kg | – | –
20 | COc1cccc(Nc2cc(C)nc3ccc4[nH]ncc4c23)c1 | > 50 mg/kg | – | –
21 | N#Cc1ccc(NC(=O)c2cccc3[nH]cnc23)cc1 | > 50 mg/kg | – | –
22 | COc1cccc(Nc2cc(C)nc(C)c2C(C)O)c1 (stereo not drawn) | > 100 mg/kg | – | –
23 | COc1cccc(NC(=O)c2cccc3[nH]cnc23)c1 | > 50 mg/kg | – | –
